Results published in ChEMBL document CHEMBL4715682, “Potent trifluoromethoxy, trifluoromethylsulfonyl, trifluoromethylthio and pentafluorosulfanyl containing (1,3,4-oxadiazol-2-yl)benzamides against drug-resistant Gram-positive bacteria” (RSC Med Chem, 2020).
Values after ≈ are worked out from the molar mass of the structure shown. Active and inactive are the calls of the source. No cut-off for these calls is given here.

How the values were obtained:
Staphylococcus aureus [1] = assay: Antibacterial activity against Staphylococcus aureus ATCC 25923 assessed as inhibition of visible bacterial growth incubated for 18 to 20 hrs by CLSI method; assay type: functional; settings: time 18-20 hrs
Procedure, shortened: (§1)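 CLSI broth microdilution. Strains grown aerobically overnight on tryptic soy agar at 37 °C, adjusted to 0.5 McFarland and diluted in cation-adjusted Mueller–Hinton broth to about 5×10^5 CFU/mL. Compounds and control drugs serially diluted across the plate. Incubated aerobically at 37 °C for 18-20 h. MIC is the lowest concentration with no visible growth.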

Staphylococcus aureus [2] = assay: Antibacterial activity against methicillin-resistant Staphylococcus aureus ATCC 33592 assessed as inhibition of visible bacterial growth incubated for 18 to 20 hrs by CLSI method; assay type: functional; settings: time 18-20 hrs; procedure, shortened: as §1
Staphylococcus aureus [3] = assay: Antibacterial activity against methicillin-sensitive Staphylococcus aureus ATCC 6538 assessed as inhibition of visible bacterial growth incubated for 18 to 20 hrs by CLSI method; assay type: functional; settings: time 18-20 hrs; procedure, shortened: as §1
Staphylococcus aureus [4] = assay: Antibacterial activity against methicillin-sensitive Staphylococcus aureus NRS 107 assessed as inhibition of visible bacterial growth incubated for 18 to 20 hrs by CLSI method; assay type: functional; settings: time 18-20 hrs; procedure, shortened: as §1
Staphylococcus aureus [5] = assay: Antibacterial activity against methicillin-resistant Staphylococcus aureus NRS 119 assessed as inhibition of visible bacterial growth incubated for 18 to 20 hrs by CLSI method; assay type: functional; settings: time 18-20 hrs; procedure, shortened: as §1
Staphylococcus aureus [6] = assay: Antibacterial activity against methicillin-resistant Staphylococcus aureus NRS382 assessed as inhibition of visible bacterial growth incubated for 18 to 20 hrs by CLSI method; assay type: functional; settings: time 18-20 hrs; procedure, shortened: as §1
Staphylococcus aureus [7] = assay: Antibacterial activity against methicillin-resistant Staphylococcus aureus NRS383 assessed as inhibition of visible bacterial growth incubated for 18 to 20 hrs by CLSI method; assay type: functional; settings: time 18-20 hrs; procedure, shortened: as §1
Staphylococcus aureus [8] = assay: Antibacterial activity against methicillin-resistant Staphylococcus aureus NRS384 assessed as inhibition of visible bacterial growth incubated for 18 to 20 hrs by CLSI method; assay type: functional; settings: time 18-20 hrs; procedure, shortened: as §1
Staphylococcus aureus [9] = assay: Antibacterial activity against methicillin-resistant Staphylococcus aureus NRS123 assessed as inhibition of visible bacterial growth incubated for 18 to 20 hrs by CLSI method; assay type: functional; settings: time 18-20 hrs; procedure, shortened: as §1
Staphylococcus aureus [10] = assay: Antibacterial activity against methicillin-resistant Staphylococcus aureus NRS385 assessed as inhibition of visible bacterial growth incubated for 18 to 20 hrs by CLSI method; assay type: functional; settings: time 18-20 hrs; procedure, shortened: as §1
Staphylococcus aureus [11] = assay: Antibacterial activity against methicillin-resistant Staphylococcus aureus NRS386 assessed as inhibition of visible bacterial growth incubated for 18 to 20 hrs by CLSI method; assay type: functional; settings: time 18-20 hrs; procedure, shortened: as §1
Staphylococcus aureus [12] = assay: Antibacterial activity against methicillin-resistant Staphylococcus aureus NRS387 assessed as inhibition of visible bacterial growth incubated for 18 to 20 hrs by CLSI method; assay type: functional; settings: time 18-20 hrs; procedure, shortened: as §1
Staphylococcus aureus [13] = assay: Antibacterial activity against methicillin-resistant Staphylococcus aureus NRS483 assessed as inhibition of visible bacterial growth incubated for 18 to 20 hrs by CLSI method; assay type: functional; settings: time 18-20 hrs; procedure, shortened: as §1
Staphylococcus aureus [14] = assay: Antibacterial activity against methicillin-resistant Staphylococcus aureus NRS484 assessed as inhibition of visible bacterial growth incubated for 18 to 20 hrs by CLSI method; assay type: functional; settings: time 18-20 hrs; procedure, shortened: as §1
Staphylococcus aureus [15] = assay: Antibacterial activity against vancomycin-resistant Staphylococcus aureus 10 assessed as inhibition of visible bacterial growth incubated for 18 to 20 hrs by CLSI method; assay type: functional; settings: time 18-20 hrs; procedure, shortened: as §1
Staphylococcus aureus [16] = assay: Antibacterial activity against vancomycin-resistant Staphylococcus aureus 12 assessed as inhibition of visible bacterial growth incubated for 18 to 20 hrs by CLSI method; assay type: functional; settings: time 18-20 hrs; procedure, shortened: as §1
[17] = tested on: Staphylococcus epidermidis; assay: Antibacterial activity against Staphylococcus epidermidis NRS101 assessed as inhibition of visible bacterial growth incubated for 18 to 20 hrs by CLSI method; assay type: functional; settings: time 18-20 hrs
Procedure, shortened: (§2)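 Broth microdilution per CLSI. Strains grown aerobically overnight on TSA at 37 °C, suspended to 0.5 McFarland, diluted in CAMHB to about 5×10^5 CFU/mL. Agents serially diluted across plate; aerobic incubation 37 °C for 18-20 h. MIC = lowest concentration completely preventing visible growth.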

Streptococcus pneumoniae [18] = assay: Antibacterial activity against cephalosporin-resistant Streptococcus pneumoniae ATCC 51916 assessed as inhibition of visible bacterial growth incubated for 18 to 20 hrs by CLSI method; assay type: functional; settings: time 18-20 hrs; procedure, shortened: as §1
Streptococcus pneumoniae [19] = assay: Antibacterial activity against […] Streptococcus pneumoniae ATCC 700677 assessed as inhibition of visible bacterial growth incubated for 18 to 20 hrs by CLSI method; assay type: functional; settings: time 18-20 hrs; procedure, shortened: as §1
Enterococcus faecalis [20] = assay: Antibacterial activity against vancomycin- resistant Enterococcus faecalis ATCC 51299 assessed as inhibition of visible bacterial growth incubated for 18 to 20 hrs by CLSI method; assay type: functional; settings: time 18-20 hrs; procedure, shortened: as §1
Enterococcus faecalis [21] = assay: Antibacterial activity against vancomycin- resistant Enterococcus faecalis ATCC 700221 assessed as inhibition of visible bacterial growth incubated for 18 to 20 hrs by CLSI method; assay type: functional; settings: time 18-20 hrs; procedure, shortened: as §1
Listeria monocytogenes = assay: Antibacterial activity against Listeria monocytogenes ATCC 19111 assessed as inhibition of visible bacterial growth incubated for 18 to 20 hrs by CLSI method; assay type: functional; settings: time 18-20 hrs; procedure, shortened: as §2
Escherichia coli = assay: Antibacterial activity against Escherichia coli ATCC 25404 assessed as inhibition of visible bacterial growth at 16 ug/ml incubated for 18 to 20 hrs by CLSI method; assay type: functional, organism-based; settings: B ATCC 25404, dose 16.0 µg/ml, time 18-20 hrs; procedure, shortened: as §1
Pseudomonas aeruginosa = assay: Antibacterial activity against Pseudomonas aeruginosa ATCC 27853 assessed as inhibition of visible bacterial growth at 16 ug/ml incubated for 18 to 20 hrs by CLSI method; assay type: functional, organism-based; settings: dose 16.0 µg/ml, time 18-20 hrs; procedure, shortened: as §1
Acinetobacter baumannii = assay: Antibacterial activity against Acinetobacter baumannii ATCC 19606 RW4 assessed as inhibition of visible bacterial growth at 16 ug/ml incubated for 18 to 20 hrs by CLSI method; assay type: functional, organism-based; settings: ATCC 19606 = CIP 70.34 = JCM 6841 RW4, dose 16.0 µg/ml, time 18-20 hrs; procedure, shortened: as §1
Caco-2 = assay: Cytotoxicity against human Caco2 cells assessed as reduction in cell viability at 128 ug/ml incubated for 2 hrs by MTS assay; assay type: cell-based; settings: caco-2, 2 h, dose 128 µg/ml
[22] = Hemolytic activity in human RBC at 128 ug/ml incubated for 60 mins relative to control; assay type: ADME, cell-based, Erythrocyte; settings: red blood cells (erythrocytes), dose 128 µg/ml, read-out: Activity
Procedure, shortened: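 Single-donor human erythrocytes as a 5% v/v suspension in PBS. Compounds serially diluted in PBS, in triplicate, and incubated with RBCs at 37 °C for 60 min. PBS served as the negative control and Triton-X as the positive control. Samples spun at 4,000 rpm for 5 min and supernatant absorbance read at 540 nm. Percent hemolysis = 100×(sample−negative)/(positive−negative).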

Staphylococcus aureus [23] = assay: Bactericidal activity against methicillin-resistant Staphylococcus aureus ATCC 33592 assessed as reduction in bacterial growth incubated for 18 hrs by CLSI method; assay type: functional
Staphylococcus aureus [24] = assay: Synergistic antibacterial activity against methicillin-resistant Staphylococcus aureus ATCC 33592 assessed as fractional inhibitory concentration index in presence of linezolid by checkerboard assay; assay type: functional
Staphylococcus aureus [25] = assay: Synergistic antibacterial activity against methicillin-resistant Staphylococcus aureus ATCC 33592 assessed as fractional inhibitory concentration index in presence of methicillin by checkerboard assay; assay type: functional
Staphylococcus aureus [26] = assay: Synergistic antibacterial activity against methicillin-resistant Staphylococcus aureus ATCC 33592 assessed as fractional inhibitory concentration index in presence of daptomycin by checkerboard assay; assay type: functional
Staphylococcus aureus [27] = assay: Synergistic antibacterial activity against methicillin-resistant Staphylococcus aureus ATCC 33592 assessed as fractional inhibitory concentration index in presence of Vancomycin; assay type: functional
Staphylococcus aureus [28] = assay: Antibacterial activity against methicillin-resistant Staphylococcus aureus ATCC 33592 assessed as reduction in bacterial count at 3 x MIC incubated upto 24 hrs by time kill analysis; assay type: functional; settings: time hrs <=24
Procedure, shortened: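 Time-kill assay. […] Samples taken at 0, 2, 4, 8, 12 and 24 h, serially diluted in PBS and plated on tryptic soy agar. Viable CFU/mL counted after 18-20 h at 37 °C.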

J774 = assay: Cytotoxicity against mouse J774 cells assessed as reduction in cell viability at 32 ug/ml incubated for 24 hrs by MTS assay; assay type: cell-based; settings: j774, 24 h, dose 32 µg/ml
Staphylococcus aureus [29] = assay: Antibacterial activity against methicillin-resistant Staphylococcus aureus USA400 infected in mouse J774 cells assessed as log reduction in intracellular growth at 8 ug/ml incubated for 18 to 22 hrs; assay type: functional; settings: dose 8 µg/ml; time 18-22 hrs
Procedure, shortened: (§3)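 J774 murine macrophages grown in DMEM with 10% FBS at 37 °C, 5% CO2. Cells infected with MRSA USA400 at MOI about 10:1 for 1 h, then washed with gentamicin to remove extracellular bacteria. Agents added at 8 or 16 μg/mL in triplicate, with DMSO vehicle control, for 24 h. Cells lysed with 0.1% Triton-X, lysates plated on tryptic soy agar, and CFU counted after 18-22 h at 37 °C. Analysed by two-way ANOVA with Dunnett's test.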

Staphylococcus aureus [30] = assay: Antibacterial activity against methicillin-resistant Staphylococcus aureus USA400 infected in mouse J774 cells assessed as log reduction in intracellular growth at 16 ug/ml incubated for 18 to 22 hrs; assay type: functional; settings: dose 16 µg/ml; time 18-22 hrs; procedure, shortened: as §3

Structure (SMILES) | MIC (Staphylococcus aureus [3]) | MIC (Staphylococcus aureus [4]) | MIC (Staphylococcus aureus [5]) | MIC (Staphylococcus aureus [6]) | MIC (Staphylococcus aureus [7]) | MIC (Staphylococcus aureus [8]) | MIC (Staphylococcus aureus [9]) | MIC (Staphylococcus aureus [10]) | MIC (Staphylococcus aureus [11]) | MIC (Staphylococcus aureus [12]) | MIC (Staphylococcus aureus [15]) | MIC (Staphylococcus aureus [16]) | MIC [17] | MIC (Listeria monocytogenes) | MBC (Staphylococcus aureus [23]) | Activity (Staphylococcus aureus [28]) | other results
O=C(Nc1nnc(-c2cccs2)o1)c1ccc(SC(F)(F)F)cc1 | 0.5 µg/mL (≈ 1.35 µM) | 0.25 µg/mL (≈ 0.673 µM) | 0.5 µg/mL (≈ 1.35 µM) | 0.5 µg/mL (≈ 1.35 µM) | 0.25 µg/mL (≈ 0.673 µM) | 0.5 µg/mL (≈ 1.35 µM) | 0.5 µg/mL (≈ 1.35 µM) | 2 µg/mL (≈ 5.39 µM) | 0.5 µg/mL (≈ 1.35 µM) | 0.125 µg/mL (≈ 0.337 µM) | 0.5 µg/mL (≈ 1.35 µM) | 0.5 µg/mL (≈ 1.35 µM) | 0.25 µg/mL (≈ 0.673 µM) | 0.5 µg/mL (≈ 1.35 µM) | 1 µg/mL (≈ 2.69 µM) | 4.2 log10CFU/ml | MIC (Staphylococcus aureus [1]): 0.5 µg/mL (≈ 1.35 µM); MIC (Staphylococcus aureus [2]): 0.5 µg/mL (≈ 1.35 µM); MIC (Staphylococcus aureus [13]): 0.5 µg/mL (≈ 1.35 µM); MIC (Staphylococcus aureus [14]): 0.5 µg/mL (≈ 1.35 µM); MIC (Streptococcus pneumoniae [18]): 0.25 µg/mL (≈ 0.673 µM); MIC (Streptococcus pneumoniae [19]): 0.25 µg/mL (≈ 0.673 µM); MIC (Enterococcus faecalis [20]): 4 µg/mL (≈ 10.8 µM); MIC (Enterococcus faecalis [21]): 4 µg/mL (≈ 10.8 µM); inhibition (Escherichia coli): inactive; inhibition (Pseudomonas aeruginosa): inactive; inhibition (Acinetobacter baumannii): inactive; Activity (Caco-2): Non-Toxic; hemolysis at 1 h, 128 ug/ml [22]: 19%; fractional inhibitory concentration index (FICI) (Staphylococcus aureus [24]): 0.0625; fractional inhibitory concentration index (FICI) (Staphylococcus aureus [25]): 0.5; fractional inhibitory concentration index (FICI) (Staphylococcus aureus [26]): 0.63; fractional inhibitory concentration index (FICI) (Staphylococcus aureus [27]): 1; Activity (J774): Non-Toxic; Activity (Staphylococcus aureus [29]): 0.7 log10CFU/ml; Activity (Staphylococcus aureus [30]): 0.9 log10CFU/ml
CC(=O)NC[C@H]1CN(c2ccc(N3CCOCC3)c(F)c2)C(=O)O1 [LINEZOLID] | 0.5 µg/mL (≈ 1.48 µM) | 0.5 µg/mL (≈ 1.48 µM) | > 64 µg/mL | 1 µg/mL (≈ 2.96 µM) | 1 µg/mL (≈ 2.96 µM) | 1 µg/mL (≈ 2.96 µM) | 1 µg/mL (≈ 2.96 µM) | 1 µg/mL (≈ 2.96 µM) | 1 µg/mL (≈ 2.96 µM) | 1 µg/mL (≈ 2.96 µM) | > 64 µg/mL | > 64 µg/mL | 1 µg/mL (≈ 2.96 µM) | 0.5 µg/mL (≈ 1.48 µM) | > 128 µg/mL | 1.7 log10CFU/ml | 
